Experimental data as given in the RNAGym collection of RNA variant scans (doi:10.1126/science.aae0568).
This sample holds only a part of the variants without activity.

B1: tRNA (parent)
chain: GUUCCGUUGGCGUAAUGGUAACGCGUCUCCCUCCUAAGGAGAAGACUGCGGGUUCGAGUCCCGUACGGAACG

Variants of: B1
Assay: yeast fitness relative to wild type (ratio to wild type); higher = fitter; tRNA-Arg(CCU), competitive growth, 37 C, YPD
In short: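 Variants of the tRNA-Arg(CCU) gene were chemically synthesised with a 3% per-site mutation rate across 69 sites and placed at the native genomic locus in Saccharomyces cerevisiae. Six parallel replicates of the pooled strains were competed in YPD at 37°C for 24 hours, and gene amplicons from the start and end populations were read by 100-nucleotide paired-end sequencing. Darwinian fitness relative to wild type was derived from changes in genotype frequencies. Genotypes required ≥ 100 starting reads, and estimates < 0.5 were set to 0.5.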

First: G17C C62U A65C
Second: A42C C62U C66U
The yeast fitness of the first is higher: 0.593 for the first, 0.507 for the second.

Going from C27U C29A G38C A57G C61U to G6A A15C A20U, the yeast fitness rises from ≤ 0.5 to 0.56.

Compared with U53C U64C, C5A C11G A21U A65C is lower in yeast fitness: 0.817 for the first, ≤ 0.5 for the second.

Compared with C5G A65U, A37C A57U A65U is lower in yeast fitness: 0.796 for the first, 0.637 for the second.

U3G C11U U19C A20U A42C A65C and C5U C11A A14G A42G C49U U64A cannot be ordered by yeast fitness: ≤ 0.5 for the first, ≤ 0.5 for the second.

C29G G52C A57U and A21U U28C C29G C49G A70U cannot be ordered by yeast fitness: ≤ 0.5 for the first, ≤ 0.5 for the second.

Compared with A40C C46U C55G A70U, G25C C55U is higher in yeast fitness: 0.503 for the first, 0.916 for the second.

Going from G48A C49A to U19G A42U C55U, the yeast fitness falls from 0.969 to 0.692.

Going from C11U C31A G67A to U47C G67C, the yeast fitness rises from ≤ 0.5 to 0.886.

U35A A37G A43U A45C C61U and A21C G68C A69U cannot be ordered by yeast fitness: ≤ 0.5 for the first, ≤ 0.5 for the second.

C29U U35C C62U A70U and U3A G9A C62G C66G cannot be ordered by yeast fitness: ≤ 0.5 for the first, ≤ 0.5 for the second.

First: C11A A43G U54C A65C
Second: C29A U35A
The yeast fitness of the first is lower: ≤ 0.5 for the first, 0.672 for the second.

C27U C29A C49A and U16C G18C A42G cannot be ordered by yeast fitness: ≤ 0.5 for the first, ≤ 0.5 for the second.

Compared with A40U U54A, C5G A15U is higher in yeast fitness: 0.576 for the first, 0.747 for the second.

First: C27U G48C
Second: C5A U59G
The yeast fitness of the first is higher: 0.958 for the first, 0.746 for the second.

U26C C30G C34A C62U and A21U C22U C66U A69U cannot be ordered by yeast fitness: ≤ 0.5 for the first, ≤ 0.5 for the second.

First: G10C A70G
Second: C4A C5G A20C A40U A65C
The yeast fitness of the first is higher: 0.644 for the first, ≤ 0.5 for the second.

First: G12C G18C U54C
Second: U2G U64A
The yeast fitness of the first is lower: ≤ 0.5 for the first, 0.776 for the second.

Going from U7C G48C G67C to U8C G48A, the yeast fitness rises from ≤ 0.5 to 0.899.

First: U8C G51A
Second: A20U A36G A70U
The yeast fitness of the first is higher: 0.817 for the first, 0.626 for the second.

Compared with C27G A42C C49G C61G, C4U U8A U13C C46A C61U is lower in yeast fitness: 0.669 for the first, ≤ 0.5 for the second.

Compared with A14G A20G A69C, A14U A45G U53C is lower in yeast fitness: 0.528 for the first, ≤ 0.5 for the second.

Compared with A14C C31U A36U, G18A C33U A57G is lower in yeast fitness: 0.631 for the first, ≤ 0.5 for the second.

C4G G12A G52A and C30G C49A U53C G63A C66G cannot be ordered by yeast fitness: ≤ 0.5 for the first, ≤ 0.5 for the second.

Going from U16C U59A C62A G67C to U8A, the yeast fitness rises from ≤ 0.5 to 0.741.

Compared with U8C, C4A A20U C30U is lower in yeast fitness: 1.03 for the first, ≤ 0.5 for the second.

Going from G17A G41A to C4U U7A C30G C34G A40C A57U, the yeast fitness falls from 0.665 to ≤ 0.5.

Going from U7C U47G to G6C C33U, the yeast fitness rises from ≤ 0.5 to 0.644.

Going from C34G G58C A69C to C4G C5U C31G G41A A43C G51C, the yeast fitness rises from 0.576 to 0.606.

First: C33G G51A A65C
Second: C4U U8A A36C C61U
The yeast fitness of the first is higher: 0.709 for the first, ≤ 0.5 for the second.

Going from G38C A65U to A14U C24G U26G, the yeast fitness falls from 0.723 to ≤ 0.5.

C24U C29U G51U and U26C C61G C62G cannot be ordered by yeast fitness: ≤ 0.5 for the first, ≤ 0.5 for the second.

Compared with G25A A37C G68U, U8G C34U C66G is lower in yeast fitness: 0.702 for the first, ≤ 0.5 for the second.

Compared with C11A G48A, U7A G9C G17C G48A G68C is lower in yeast fitness: 0.642 for the first, ≤ 0.5 for the second.

Going from C24A A37G to C24G C27U C33U G50C A69U, the yeast fitness falls from 0.513 to ≤ 0.5.

Going from A40G A43C to U7G C11U G12C C33U, the yeast fitness falls from 1.04 to ≤ 0.5.

C5G C11G A15C A45U C49U and A15G G23C C30A A42C G44A G51C cannot be ordered by yeast fitness: ≤ 0.5 for the first, ≤ 0.5 for the second.

Compared with U2G C4U C60G, G9C C29U C30A C46G is lower in yeast fitness: 0.54 for the first, ≤ 0.5 for the second.

Going from C27G C29G C34U C55U C61G to G48C G50A, the yeast fitness rises from 0.65 to 0.651.

G17C C29G G39A and G17C G48C G67C cannot be ordered by yeast fitness: ≤ 0.5 for the first, ≤ 0.5 for the second.

Compared with U16A C60A C62U, G12A U19G is higher in yeast fitness: 0.609 for the first, 0.893 for the second.

Going from C62A A65U A70U to U8C C27A A42C, the yeast fitness rises from 0.531 to 0.532.

First: G6A A20C G23C C27A
Second: U19G A40C
The yeast fitness of the first is lower: ≤ 0.5 for the first, 0.732 for the second.

Going from G6A A37C A40G to A20C G56A, the yeast fitness rises from ≤ 0.5 to 0.866.

Going from C5U A21U C30G G58C to G17A G56A C66U, the yeast fitness rises from ≤ 0.5 to 0.678.

C5G G9C U13C A21G and A15U G18A G58A cannot be ordered by yeast fitness: ≤ 0.5 for the first, ≤ 0.5 for the second.

Compared with A14U G18C, U7G C46U C60A G67A is lower in yeast fitness: 0.583 for the first, ≤ 0.5 for the second.

First: C5A G6C A15G A40G
Second: U8C A45U U59C
The yeast fitness of the first is lower: ≤ 0.5 for the first, 0.57 for the second.

Going from G6C U7G G17C G67A to C34G G38A, the yeast fitness rises from ≤ 0.5 to 0.624.

First: U3C C30A C31U
Second: G10A C30U C60G
The yeast fitness of the first is higher: 0.747 for the first, ≤ 0.5 for the second.

First: A20C C34U G52A
Second: U13G A42C U64C
The yeast fitness of the first is lower: 0.574 for the first, 0.715 for the second.

Going from G38C G51A G58A to C5U U16G G41C G51A C60G A70U, the yeast fitness falls from 0.517 to ≤ 0.5.

Compared with U2A A45U, G9C U28A G50C U59A is lower in yeast fitness: 0.863 for the first, 0.685 for the second.

First: A43G A45C C46U
Second: C4U G10C
The yeast fitness of the first is lower: 0.578 for the first, 0.625 for the second.

Going from C11G A37G G50A to C5A C11G G41C, the yeast fitness rises from ≤ 0.5 to 0.561.

A37U U59G C60U and C4G A15U A40C C60A C61G A65C cannot be ordered by yeast fitness: ≤ 0.5 for the first, ≤ 0.5 for the second.

Compared with C4U G12A G39C C49A U64G, A14C A37G A45C is lower in yeast fitness: 0.544 for the first, ≤ 0.5 for the second.

C5G A21U G23A C29A A37U C61U and G18A A45C C55U C61G cannot be ordered by yeast fitness: ≤ 0.5 for the first, ≤ 0.5 for the second.

Compared with A21C C27U, C33U A40G is lower in yeast fitness: 0.774 for the first, 0.71 for the second.

C11A C29G G44A G56C C62A G67C and U7A G9C G17C C61U C62G A65C cannot be ordered by yeast fitness: ≤ 0.5 for the first, ≤ 0.5 for the second.

A45U C46G G63A and C24G U53G cannot be ordered by yeast fitness: ≤ 0.5 for the first, ≤ 0.5 for the second.

Going from A15U U16A to U3A C30G C33U G67U, the yeast fitness falls from 0.705 to ≤ 0.5.

Going from A57U G58A A65U to C27U A37U A65U, the yeast fitness falls from 0.621 to 0.591.

Going from A21C G23A G58C A65U to A14G A21C A65C, the yeast fitness rises from ≤ 0.5 to 0.539.

Compared with U2A C61U, C27U A36C A57G is lower in yeast fitness: 0.768 for the first, ≤ 0.5 for the second.

G18C U35A A45C G48A and U7G C27A A36C A42U U64G A70U cannot be ordered by yeast fitness: ≤ 0.5 for the first, ≤ 0.5 for the second.

U3C U7C U8A A15U G50A U53A and A14G G18A C22G cannot be ordered by yeast fitness: ≤ 0.5 for the first, ≤ 0.5 for the second.

Compared with U2C A43G, C11G G23C C49U G56A G63A is lower in yeast fitness: 0.887 for the first, ≤ 0.5 for the second.

U3A C30U G56A and U8C A14U C22G C30U A57C C61A G67A cannot be ordered by yeast fitness: ≤ 0.5 for the first, ≤ 0.5 for the second.

Going from A37C C49G A70C to C4G G6A U64A, the yeast fitness rises from ≤ 0.5 to 0.651.

Going from C5G C30A C31A C49U C55G to C4G U7C A45U G48C, the yeast fitness falls from 0.544 to ≤ 0.5.

First: C55G A57U C62U
Second: A15C A36U C61A
The yeast fitness of the first is higher: 0.544 for the first, ≤ 0.5 for the second.

Compared with U8A G17A C22U, C11U A15U G51A G56C is lower in yeast fitness: 0.607 for the first, ≤ 0.5 for the second.

C11G C29A C60U U64A and C22U C31G C49U A65G cannot be ordered by yeast fitness: ≤ 0.5 for the first, ≤ 0.5 for the second.

G6A A21G C46A C55U G56A and C22G C62U G68C cannot be ordered by yeast fitness: ≤ 0.5 for the first, ≤ 0.5 for the second.

C24G C31U C55A and C46A C49A C61A cannot be ordered by yeast fitness: ≤ 0.5 for the first, ≤ 0.5 for the second.

Going from C5A A21G to G6C A15C G52C, the yeast fitness falls from 0.942 to ≤ 0.5.

C4A G23A U35G C61A and C11U A20U C24U C29A cannot be ordered by yeast fitness: ≤ 0.5 for the first, ≤ 0.5 for the second.

Going from C5G C27G C33U G56A U64C A69U to A15G C60U, the yeast fitness rises from ≤ 0.5 to 0.786.

First: U8C A21U G67C A69U
Second: C27U G67U
The yeast fitness of the first is lower: ≤ 0.5 for the first, 0.854 for the second.

Going from C34A C46U A65C to A21U A36G C49A, the yeast fitness falls from 0.569 to ≤ 0.5.

Compared with U3A C5A G6C A15G U16A G67U, G6A A20G C49A is higher in yeast fitness: ≤ 0.5 for the first, 0.616 for the second.

First: C55U C61G A65G G68A
Second: U2C U19G A69C
The yeast fitness of the first is higher: 0.584 for the first, 0.543 for the second.

In the case of G6A U64A, the yeast fitness is reported as 0.71.
